The text below walks through data of ChEMBL document CHEMBL1781970, “Synthesis and antiproliferative evaluation of 23-hydroxybetulinic acid derivatives” (Eur J Med Chem, 2011).

Assay type in all cases: functional, cell-based
Experiment [1] deals with HeLa. Nature of the experiment: Antiproliferative activity against human HeLa cells after 72 hrs by MTT assay. The method in brief: (§1)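 Cells grown in RPMI 1640 with 10% FBS and 1% penicillin-streptomycin at 37 °C, 5% CO2, then seeded overnight in 96-well plates. Test compounds were dissolved in DMSO (doxorubicin control in PBS) and given at various concentrations for 72 h at 37 °C. MTT (5 mg/mL in PBS) was added for 4 h and OD read at 570 nm. IC50 was taken from dose-response curves; mean ± SD, ≥3 independent experiments.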

For experiment [2], the system named is MCF7. Nature of the experiment: Antiproliferative activity against human MCF7 cells after 72 hrs by MTT assay. The note with it: MCF7, 72 h. The method in brief: as §1
A general note: Formazan colour is commonly taken as a measure of viable cells.

Experiment [3] deals with HepG2. Nature of the experiment: Antiproliferative activity against human HepG2 cells after 72 hrs by MTT assay. The note with it: HepG2, 72 h. The procedure, abridged:
as §1

For experiment [4], the system named is B16. The experiment in a line: Antiproliferative activity against mouse B16 cells after 72 hrs by MTT assay. The note with it: B16, 72 h. The method in brief: as §1
Experiment [5] deals with A-375. Nature of the experiment: Antiproliferative activity against human A375 cells after 72 hrs by MTT assay. The note with it: A-375, 72 h. The method in brief: as §1

Regarding `C=C(C)[C@@H]1CC[C@]2(C(=O)N3CCC(N4CCCCC4)CC3)CC[C@]3(C)[C@H](CC[C@@H]4[C@@]5(C)CC[C@@H]6OC(=O)OC[C@@]6(C)[C@@H]5CC[C@]43C)[C@@H]12`, the IC50 (commonly the concentration at which inhibition is half-maximal) in experiment [1] was 20.6 µM; in experiment [2], 17.6 µM; in experiment [3], 10.3 µM; in experiment [4], 8.69 µM; in experiment [5], 20.4 µM.

In the case of `C=C(C)[C@@H]1CC[C@]2(C(=O)NCCNC(=O)CCC(=O)O)CC[C@]3(C)[C@H](CC[C@@H]4[C@@]5(C)CC[C@H](OC(C)=O)[C@@](C)(COC(C)=O)[C@@H]5CC[C@]43C)[C@@H]12`, the IC50 in experiment [1] was determined as 72.9 µM; in experiment [2] it was 51 µM; in experiment [3] it was 76.1 µM; in experiment [4] it was 82.6 µM; in experiment [5], 59.5 µM.

For the compound `C=C(CO)[C@@H]1CC[C@]2(C(=O)OCCC(C)C)CC[C@]3(C)[C@H](CC[C@@H]4[C@@]5(C)CC[C@H](O)[C@@](C)(CO)[C@@H]5CC[C@]43C)[C@@H]12`, the IC50 in experiment [1] was 20.9 µM; in experiment [2], 12.5 µM; in experiment [3], 34.6 µM; in experiment [4] it was 51.2 µM; in experiment [5] it was 17.9 µM.

For `C=C(C)[C@@H]1CC[C@]2(C(=O)N3CCC(N4CCCCC4)CC3)CC[C@]3(C)[C@H](CC[C@@H]4[C@@]5(C)CC[C@H](O)[C@@](C)(CO)[C@@H]5CC[C@]43C)[C@@H]12`, the IC50 is 8.42 µM in experiment [1]; 6.78 µM in experiment [2]; 12.6 µM in experiment [3]; 5.71 µM in experiment [4]; 9.67 µM in experiment [5].

In the case of `C=C(CO)[C@@H]1CC[C@]2(C(=O)N3CCC[C@H]3C(=O)OC)CC[C@]3(C)[C@H](CC[C@@H]4[C@@]5(C)CC[C@H](OC(C)=O)[C@@](C)(COC(C)=O)[C@@H]5CC[C@]43C)[C@@H]12`, the IC50 amounted to 13.1 µM in experiment [1]; 32 µM in experiment [2]; 10 µM in experiment [3]; 69 µM in experiment [4]; 11.8 µM in experiment [5].

In the case of `C=C(CO)[C@@H]1CC[C@]2(C(=O)OC(C)(C)C)CC[C@]3(C)[C@H](CC[C@@H]4[C@@]5(C)CC[C@H](O)[C@@](C)(CO)[C@@H]5CC[C@]43C)[C@@H]12`, the IC50 in experiment [1] is 30.7 µM; in experiment [2], 16.4 µM; in experiment [3], 22.7 µM; in experiment [4] it was 84.1 µM; in experiment [5], 42.7 µM.

As for `C=C(C)[C@@H]1CC[C@]2(C(=O)NCCCCn3nnc(-c4ccccn4)n3)CC[C@]3(C)[C@H](CC[C@@H]4[C@@]5(C)CC[C@H](OC(C)=O)[C@@](C)(COC(C)=O)[C@@H]5CC[C@]43C)[C@@H]12`, the IC50 is 17.9 µM in experiment [1]; 16.1 µM in experiment [2]; 3.91 µM in experiment [3]; 4.75 µM in experiment [4]; 1.81 µM in experiment [5].

`C=C(C)[C@@H]1CC[C@]2(C(=O)OCCN3CCOCC3)CC[C@]3(C)[C@H](CC[C@@H]4[C@@]5(C)CC[C@H](OC(C)=O)[C@@](C)(COC(C)=O)[C@@H]5CC[C@]43C)[C@@H]12`: the IC50 came out at 9.18 µM in experiment [1]; 97.6 µM in experiment [2]; 12.3 µM in experiment [3]; 24.2 µM in experiment [4]; 8.71 µM in experiment [5].

As for `C=C(C)[C@@H]1CC[C@]2(C(=O)NCCN)CC[C@]3(C)[C@H](CC[C@@H]4[C@@]5(C)CC[C@H](OC(C)=O)[C@@](C)(COC(C)=O)[C@@H]5CC[C@]43C)[C@@H]12`, the IC50 in experiment [1] was 7.39 µM; in experiment [2], 3.93 µM; in experiment [3] it was 7.99 µM; in experiment [4], 4.61 µM; in experiment [5] it was 9.99 µM.

Regarding `C=C(C)[C@@H]1CC[C@]2(C(=O)NCC(=O)N[C@@H](C)C(=O)O)CC[C@]3(C)[C@H](CC[C@@H]4[C@@]5(C)CC[C@H](O)[C@@](C)(CO)[C@@H]5CC[C@]43C)[C@@H]12`, the IC50 in experiment [1] stood at 22.1 µM; in experiment [2], 17.2 µM; in experiment [3], 32.4 µM; in experiment [4] it was 22.2 µM; in experiment [5], 18.4 µM.

On to `C=C(CO)[C@@H]1CC[C@]2(C(=O)OCC3CCCO3)CC[C@]3(C)[C@H](CC[C@@H]4[C@@]5(C)CC[C@H](OC(C)=O)[C@@](C)(COC(C)=O)[C@@H]5CC[C@]43C)[C@@H]12` (stereo not given in full), for which the IC50 in experiment [1] stood at 17.8 µM; in experiment [2], 33.6 µM; in experiment [3], 18.7 µM; in experiment [4], 41.8 µM; in experiment [5] it was 12.5 µM.

For `C=C(C)[C@@H]1CC[C@]2(C(=O)OC/C=C/CO)CC[C@]3(C)[C@H](CC[C@@H]4[C@@]5(C)CC[C@H](OC(C)=O)[C@@](C)(COC(C)=O)[C@@H]5CC[C@]43C)[C@@H]12`, the IC50 in experiment [1] was 16.4 µM; in experiment [2], 15.9 µM; in experiment [3], 7.43 µM; in experiment [4], more than 100 µM; in experiment [5], 5.72 µM.

For the compound `C=C(C)[C@@H]1CC[C@]2(C(=O)N3CCC[C@H]3C(=O)OC)CC[C@]3(C)[C@H](CC[C@@H]4[C@@]5(C)CC[C@H](OC(C)=O)[C@@](C)(COC(C)=O)[C@@H]5CC[C@]43C)[C@@H]12`, the IC50 in experiment [1] amounted to 9.78 µM; in experiment [2] it was 27.2 µM; in experiment [3], 9.78 µM; in experiment [4], 93.7 µM; in experiment [5], 5.83 µM.

For the compound `C=C(C)[C@@H]1CC[C@]2(C(=O)NCC(=O)N3CCC[C@H]3C(=O)OC)CC[C@]3(C)[C@H](CC[C@@H]4[C@@]5(C)CC[C@H](O)[C@@](C)(CO)[C@@H]5CC[C@]43C)[C@@H]12`, the IC50 in experiment [1] worked out at 4.84 µM; in experiment [2] it was 7.58 µM; in experiment [3], 9.33 µM; in experiment [4], 8.23 µM; in experiment [5], 3.34 µM.

Consider `C=C(C)[C@@H]1CC[C@]2(C(=O)N3CCNCC3)CC[C@]3(C)[C@H](CC[C@@H]4[C@@]5(C)CC[C@H](O)[C@@](C)(CO)[C@@H]5CC[C@]43C)[C@@H]12`, for which the IC50 came out at 7.12 µM in experiment [1]; 2.27 µM in experiment [2]; 8.85 µM in experiment [3]; 4.39 µM in experiment [4]; 2.3 µM in experiment [5].

For `C=C(CO)[C@@H]1CC[C@]2(C(=O)OC(C)C)CC[C@]3(C)[C@H](CC[C@@H]4[C@@]5(C)CC[C@H](O)[C@@](C)(CO)[C@@H]5CC[C@]43C)[C@@H]12`, the IC50 came out at 22.3 µM in experiment [1]; 16.6 µM in experiment [2]; 21 µM in experiment [3]; 38.6 µM in experiment [4]; 21.2 µM in experiment [5].

On to `C=C(C)[C@@H]1CC[C@]2(C(=O)NCC(=O)N3CCC[C@H]3C(=O)O)CC[C@]3(C)[C@H](CC[C@@H]4[C@@]5(C)CC[C@H](O)[C@@](C)(CO)[C@@H]5CC[C@]43C)[C@@H]12`, for which the IC50 in experiment [1], in experiment [2], in experiment [3], in experiment [4] and in experiment [5] was more than 100 µM throughout.

Turning to `C=C(C)[C@@H]1CC[C@]2(C(=O)NCC(=O)N[C@@H](Cc3c[nH]c4ccccc34)C(=O)OC)CC[C@]3(C)[C@H](CC[C@@H]4[C@@]5(C)CC[C@H](O)[C@@](C)(CO)[C@@H]5CC[C@]43C)[C@@H]12`, the IC50 was 66.3 µM in experiment [1]; more than 100 µM in experiment [2]; 46.8 µM in experiment [3]; 44.4 µM in experiment [4]; more than 100 µM in experiment [5].

`C=C(C)[C@@H]1CC[C@]2(C(=O)NCCN)CC[C@]3(C)[C@H](CC[C@@H]4[C@@]5(C)CC[C@H](O)[C@@](C)(CO)[C@@H]5CC[C@]43C)[C@@H]12`: the IC50 worked out at 8.92 µM in experiment [1]; 2.93 µM in experiment [2]; 9.57 µM in experiment [3]; 8.38 µM in experiment [4]; 4.83 µM in experiment [5].

As to `C=C(C)[C@@H]1CC[C@]2(C(=O)N3CCC[C@H]3C(=O)N[C@@H](CCSC)C(=O)OC)CC[C@]3(C)[C@H](CC[C@@H]4[C@@]5(C)CC[C@H](O)[C@@](C)(CO)[C@@H]5CC[C@]43C)[C@@H]12`, the IC50 in experiment [1] was 41.3 µM; in experiment [2], 19.8 µM; in experiment [3], 40.5 µM; in experiment [4] it was 20.7 µM; in experiment [5], 30.1 µM.

On to `C=C(C)[C@@H]1CC[C@]2(C(=O)N3CCCCC3)CC[C@]3(C)[C@H](CC[C@@H]4[C@@]5(C)CC[C@H](O)[C@@](C)(CO)[C@@H]5CC[C@]43C)[C@@H]12`, for which the IC50 is 66.5 µM in experiment [1]; 16.6 µM in experiment [2]; 68.6 µM in experiment [3]; 43.7 µM in experiment [4]; 17.9 µM in experiment [5].

Take `C=C(CO)[C@@H]1CC[C@]2(C(=O)N3CCOCC3)CC[C@]3(C)[C@H](CC[C@@H]4[C@@]5(C)CC[C@H](OC(C)=O)[C@@](C)(COC(C)=O)[C@@H]5CC[C@]43C)[C@@H]12`: the IC50 in experiment [1] is 18.3 µM; in experiment [2] it was 17.3 µM; in experiment [3], 20.7 µM; in experiment [4], 39.3 µM; in experiment [5] it was 31.8 µM.
